# In ChEMBL document CHEMBL4665633, “Cereblon versus VHL: Hijacking E3 ligases against each other using PROTACs” (Bioorg Med Chem, 2019):
# Activity calls are given as the source filed them. The rule behind the calls is not given here.
# Key:
# Type in all cases: cell-based
# [1] = target: T1, Protein cereblon/von Hippel-Lindau disease tumor suppressor (Homo sapiens, UniProt P40337+Q96SW2); test: Protac activity at VHL/CRBN in human HeLa cells assessed as pVHL30 protein abundance at 5 nM after 4 hrs by Western blot analysis relative to DMSO
# Procedure, shortened: (§1)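 HeLa cells (5 × 10⁵, DMEM + 10% FBS, 37 °C, 5% CO₂, ≤30 passages) seeded overnight, then treated 4 h with compound at single or graded concentrations (0.1% v/v DMSO final). RIPA lysates equalised by Bradford; SDS-PAGE and anti-CRBN/anti-VHL immunoblots; bands normalised to β-tubulin and expressed as % of mean DMSO vehicle. DC₅₀ from fit of band intensity versus log[concentration].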
# Target sequence in this assay (P40337 whole entry, looked up): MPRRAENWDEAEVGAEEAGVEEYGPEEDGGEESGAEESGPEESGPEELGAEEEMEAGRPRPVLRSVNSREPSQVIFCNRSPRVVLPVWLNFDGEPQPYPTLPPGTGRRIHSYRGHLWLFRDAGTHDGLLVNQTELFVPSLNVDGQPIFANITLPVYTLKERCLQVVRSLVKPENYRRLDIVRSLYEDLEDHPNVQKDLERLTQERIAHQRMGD
# Target sequence in this assay (Q96SW2 whole entry, looked up): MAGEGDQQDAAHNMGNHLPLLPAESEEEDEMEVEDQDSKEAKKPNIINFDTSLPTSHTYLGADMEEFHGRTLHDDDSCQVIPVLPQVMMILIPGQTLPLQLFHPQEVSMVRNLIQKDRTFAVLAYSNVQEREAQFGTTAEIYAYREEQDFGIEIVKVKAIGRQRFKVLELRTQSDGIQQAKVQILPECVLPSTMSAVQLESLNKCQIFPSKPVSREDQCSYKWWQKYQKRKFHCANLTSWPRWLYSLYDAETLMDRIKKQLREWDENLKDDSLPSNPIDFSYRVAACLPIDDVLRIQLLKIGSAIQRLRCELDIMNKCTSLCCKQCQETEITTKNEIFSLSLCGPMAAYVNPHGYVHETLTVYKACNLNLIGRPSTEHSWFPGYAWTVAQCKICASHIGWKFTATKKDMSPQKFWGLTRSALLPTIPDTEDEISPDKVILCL
# [2] = target: T1, Protein cereblon/von Hippel-Lindau disease tumor suppressor; test: Protac activity at VHL/CRBN in human HeLa cells assessed as induction of CRBN degradation at 10 nM after 4 hrs by Western blot analysis relative to control; procedure, shortened: as §1
# Target sequence in this assay (P40337 whole entry, looked up): as the sequence (P40337 whole entry, looked up) above
# Target sequence in this assay (Q96SW2 whole entry, looked up): as the sequence (Q96SW2 whole entry, looked up) above
# [3] = target: T1, Protein cereblon/von Hippel-Lindau disease tumor suppressor; test: Protac activity at VHL/CRBN in human HeLa cells assessed as CRBN protein abundance at 1 uM after 8 hrs by Western blot analysis relative to DMSO
# Procedure, shortened: (§2)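 HeLa cells seeded overnight, then exposed to 1 µM compound (0.1% v/v DMSO final) over a time course. Cells were DPBS-washed and RIPA-lysed with protease inhibitors and benzonase; equal protein was loaded. Immunoblots for CRBN and VHL isoforms were quantified against β-tubulin and reported relative to the averaged 0.1% DMSO vehicle.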
# Target sequence in this assay (P40337 whole entry, looked up): as the sequence (P40337 whole entry, looked up) above
# Target sequence in this assay (Q96SW2 whole entry, looked up): as the sequence (Q96SW2 whole entry, looked up) above
# [4] = target: T1, Protein cereblon/von Hippel-Lindau disease tumor suppressor; test: Protac activity at VHL/CRBN in human HeLa cells assessed as pVHL19 protein abundance at 500 nM after 4 hrs by Western blot analysis relative to DMSO; procedure, shortened: as §1
# Target sequence in this assay (P40337 whole entry, looked up): as the sequence (P40337 whole entry, looked up) above
# Target sequence in this assay (Q96SW2 whole entry, looked up): as the sequence (Q96SW2 whole entry, looked up) above
# [5] = target: T1, Protein cereblon/von Hippel-Lindau disease tumor suppressor; test: Protac activity at VHL/CRBN in human HeLa cells assessed as pVHL30 protein abundance at 10 nM after 4 hrs by Western blot analysis relative to DMSO; procedure, shortened: as §1
# Target sequence in this assay (P40337 whole entry, looked up): as the sequence (P40337 whole entry, looked up) above
# Target sequence in this assay (Q96SW2 whole entry, looked up): as the sequence (Q96SW2 whole entry, looked up) above
# [6] = target: T1, Protein cereblon/von Hippel-Lindau disease tumor suppressor; test: Protac activity at VHL/CRBN in human HeLa cells assessed as CRBN protein abundance at 5 nM after 4 hrs by Western blot analysis relative to DMSO; procedure, shortened: as §1
# Target sequence in this assay (P40337 whole entry, looked up): as the sequence (P40337 whole entry, looked up) above
# Target sequence in this assay (Q96SW2 whole entry, looked up): as the sequence (Q96SW2 whole entry, looked up) above
# [7] = target: T1, Protein cereblon/von Hippel-Lindau disease tumor suppressor; test: Protac activity at VHL/CRBN in human HeLa cells assessed as pVHL19 protein abundance at 1000 nM after 4 hrs by Western blot analysis relative to DMSO; procedure, shortened: as §1
# [8] = target: T1, Protein cereblon/von Hippel-Lindau disease tumor suppressor; test: Protac activity at VHL/CRBN in HEK293 cells assessed as CRBN protein abundance at 5000 nM after 4 hrs by Western blot analysis relative to DMSO
# Procedure, shortened: (§3)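 HEK293 cells (DMEM, 10% FBS, penicillin/streptomycin, L-glutamine; 37 °C, 5% CO2; ≤30 passages) seeded at 1 × 10⁶ per well overnight, then treated with compound at 0.1% v/v final DMSO. Cells were lysed in RIPA with protease inhibitors and benzonase, then clarified. Equal Bradford-quantified protein was immunoblotted for CRBN/VHL. Bands were normalised to β-tubulin and expressed as % of mean 0.1% DMSO vehicle.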
# [9] = target: T1, Protein cereblon/von Hippel-Lindau disease tumor suppressor; test: Protac activity at VHL/CRBN in human HeLa cells assessed as induction of CRBN degradation after 4 hrs by Western blot analysis; procedure, shortened: as §1
# Target sequence in this assay (P40337 whole entry): as the sequence (P40337 whole entry, looked up) above
# Target sequence in this assay (Q96SW2 whole entry): as the sequence (Q96SW2 whole entry, looked up) above
# [10] = target: T1, Protein cereblon/von Hippel-Lindau disease tumor suppressor; test: Protac activity at VHL/CRBN in human HeLa cells assessed as CRBN protein abundance at 1000 nM after 4 hrs by Western blot analysis relative to DMSO; procedure, shortened: as §1
# [11] = target: T1, Protein cereblon/von Hippel-Lindau disease tumor suppressor; test: Protac activity at VHL/CRBN in HEK293 cells assessed as pVHL19 protein abundance at 5 nM after 4 hrs by Western blot analysis relative to DMSO; procedure, shortened: as §3
# [12] = target: T1, Protein cereblon/von Hippel-Lindau disease tumor suppressor; test: Protac activity at VHL/CRBN in human HeLa cells assessed as pVHL30 protein abundance at 50 nM after 4 hrs by Western blot analysis relative to DMSO; procedure, shortened: as §1
# [13] = target: T1, Protein cereblon/von Hippel-Lindau disease tumor suppressor; test: Protac activity at VHL/CRBN in HEK293 cells assessed as pVHL30 protein abundance at 5000 nM after 4 hrs by Western blot analysis relative to DMSO; procedure, shortened: as §3
# [14] = target: T1, Protein cereblon/von Hippel-Lindau disease tumor suppressor; test: Protac activity at VHL/CRBN in human HeLa cells assessed as pVHL19 protein abundance at 1 uM after 24 hrs by Western blot analysis relative to DMSO; procedure, shortened: as §2
# [15] = target: T1, Protein cereblon/von Hippel-Lindau disease tumor suppressor; test: Protac activity at VHL/CRBN in human HeLa cells assessed as pVHL19 protein abundance at 1 uM after 12 hrs by Western blot analysis relative to DMSO; procedure, shortened: as §2
# [16] = target: T1, Protein cereblon/von Hippel-Lindau disease tumor suppressor; test: Protac activity at VHL/CRBN in HEK293 cells assessed as pVHL19 protein abundance at 10000 nM after 4 hrs by Western blot analysis relative to DMSO; procedure, shortened: as §3
# [17] = target: T1, Protein cereblon/von Hippel-Lindau disease tumor suppressor; test: Protac activity at VHL/CRBN in human HeLa cells assessed as CRBN protein abundance at 5000 nM after 4 hrs by Western blot analysis relative to DMSO; procedure, shortened: as §1
# [18] = target: T1, Protein cereblon/von Hippel-Lindau disease tumor suppressor; test: Protac activity at VHL/CRBN in HEK293 cells assessed as pVHL19 protein abundance at 10 nM after 4 hrs by Western blot analysis relative to DMSO; procedure, shortened: as §3
# [19] = target: T1, Protein cereblon/von Hippel-Lindau disease tumor suppressor; test: Protac activity at VHL/CRBN in HEK293 cells assessed as pVHL30 protein abundance at 1 uM after 4 hrs by Western blot analysis relative to DMSO; procedure, shortened: as §3
# [20] = target: T1, Protein cereblon/von Hippel-Lindau disease tumor suppressor; test: Protac activity at VHL/CRBN in HEK293 cells assessed as pVHL30 protein abundance at 1 uM after 1 hr by Western blot analysis relative to DMSO; procedure, shortened: as §3
# [21] = target: T1, Protein cereblon/von Hippel-Lindau disease tumor suppressor; test: Protac activity at VHL/CRBN in HEK293 cells assessed as pVHL30 protein abundance at 1 uM after 8 hrs by Western blot analysis relative to DMSO; procedure, shortened: as §3
# [22] = target: T1, Protein cereblon/von Hippel-Lindau disease tumor suppressor; test: Protac activity at VHL/CRBN in HEK293 cells assessed as pVHL19 protein abundance at 1000 nM after 4 hrs by Western blot analysis relative to DMSO; procedure, shortened: as §3
# [23] = target: T1, Protein cereblon/von Hippel-Lindau disease tumor suppressor; test: Protac activity at VHL/CRBN in human HeLa cells assessed as pVHL30 protein abundance at 1000 nM after 4 hrs by Western blot analysis relative to DMSO; procedure, shortened: as §1
# [24] = target: T1, Protein cereblon/von Hippel-Lindau disease tumor suppressor; test: Protac activity at VHL/CRBN in HEK293 cells assessed as pVHL19 protein abundance at 1 uM after 8 hrs by Western blot analysis relative to DMSO; procedure, shortened: as §3
# [25] = target: T1, Protein cereblon/von Hippel-Lindau disease tumor suppressor; test: Protac activity at VHL/CRBN in human HeLa cells assessed as induction of VHL degradation at 1 uM after 4 hrs by Western blot analysis; procedure, shortened: as §1
# [26] = target: T1, Protein cereblon/von Hippel-Lindau disease tumor suppressor; test: Protac activity at VHL/CRBN in HEK293 cells assessed as pVHL30 protein abundance at 500 nM after 4 hrs by Western blot analysis relative to DMSO; procedure, shortened: as §3
# [27] = target: T1, Protein cereblon/von Hippel-Lindau disease tumor suppressor; test: Protac activity at VHL/CRBN in HEK293 cells assessed as CRBN protein abundance at 1 uM after 4 hrs by Western blot analysis relative to DMSO; procedure, shortened: as §3
# [28] = target: T1, Protein cereblon/von Hippel-Lindau disease tumor suppressor; test: Protac activity at VHL/CRBN in human HeLa cells assessed as pVHL19 protein abundance at 5 nM after 4 hrs by Western blot analysis relative to DMSO; procedure, shortened: as §1
# [29] = target: T1, Protein cereblon/von Hippel-Lindau disease tumor suppressor; test: Protac activity at VHL/CRBN in HEK293 cells assessed as CRBN protein abundance at 1 uM after 24 hrs by Western blot analysis relative to DMSO; procedure, shortened: as §3
# [30] = target: T1, Protein cereblon/von Hippel-Lindau disease tumor suppressor; test: Protac activity at VHL/CRBN in human HeLa cells assessed as CRBN protein abundance at 1 uM after 24 hrs by Western blot analysis relative to DMSO; procedure, shortened: as §2
smiles,measurement,setting,value
Cc1ncsc1-c1ccc(CNC(=O)[C@@H]2C[C@@H](O)CN2C(=O)[C@@H](NC(=O)COCCCCCOCCOCCCCCOCC(=O)NCCNc2cccc3c2C(=O)N(C2CCC(=O)NC2=O)C3=O)C(C)(C)C)cc1 (stereo not given in full),Activity,[1],61%
same,Activity,[2],19%
same,Activity,[3],15%
same,Activity,[4],106%
same,Activity,[5],64%
same,Activity,[6],85%
same,Activity,[7],110%
same,Activity,[8],25%
same,DC50,[9],0.2 µM
same,Activity,[10],25%
same,Activity,[11],108%
same,Activity,[12],79%
same,Activity,[13],124%
same,Activity,[14],100%
same,Activity,[15],93%
same,Activity,[16],106%
same,Activity,[17],49%
same,Activity,[18],110%
same,Activity,[19],98%
same,Activity,[20],88%
same,Activity,[21],101%
same,Activity,[22],119%
same,Activity,[23],125%
same,Activity,[24],105%
same,Activity,[25],inactive
same,Activity,[26],130%
same,Activity,[27],6%
same,Activity,[28],87%
same,Activity,[29],6%
same,Activity,[30],13%
